Data set [1] in a line: Stability in pH 6.5 simulated gastrointestinal fluid assessed as compound remaining at 50 uM after 3 hrs by LC-MS/MS method. Format: ADME. Conditions: read-out: Stability. In short, it runs like this:
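Compounds at 50 μM were incubated in fasted-state simulated intestinal fluid (FaSSIF, pH 6.5) for over 3 h. Percent remaining was determined by LC-MS/MS.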

The test system of data set [2] is Canis familiaris. Kind of data set: AUC (0 to 8 hrs) in fasted Beagle dog assessed as ertapenem level at 1 mg/kg, iv by LC-MS/MS method. Format: ADME, organism-based, Canis lupus familiaris, Plasma. Also on record: time < 8 hr, dose 1 mg/kg, route intravenous. Conditions: in vivo.
For data set [3], the system named is Rattus norvegicus. Kind of data set: AUC (0 to 8 hrs) in fasted Sprague-Dawley rat assessed as ertapenem level at 10 mg/kg dosed through intraduodenal route by LC-MS/MS method. Format: ADME, organism-based, Plasma. Also on record: time < 8 hr, dose 10 mg/kg, route intraduodenal. The note with it: in vivo, other. The gist of the method: (§1)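 Prodrugs were given intraduodenally to bypass stomach acid. Plasma was sampled at intervals over 8 h, and parent prodrug, the two monoester metabolites and ertapenem were quantified by LC-MS/MS. The lower limit of quantitation was 5 nM. AUC(0–8) was used, and it differed from AUC(0–∞) by ±20%. Vehicles were 30% Captisol or 0.5% methylcellulose, as solution or suspension depending on compound.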

Data set [4] deals with Canis familiaris. In words: AUC (0 to 8 hrs) in fasted Beagle dog assessed as ertapenem level at 10 mg/kg dosed through intraduodenal route by LC-MS/MS method. Format: ADME, organism-based, Canis lupus familiaris, Plasma. Also on record: time < 8 hr, dose 10 mg/kg, route intraduodenal. The note with it: in vivo, other. In short, it runs like this:
as §1

Data set [5] concerns Rattus norvegicus. Kind of data set: Oral bioavailability in fasted Sprague-Dawley rat assessed as ertapenem and monoetser metabolites level at 10 mg/kg dosed through intraduodenal route by LC-MS/MS method. It is filed as ADME, organism-based. The note with it: in vivo. The gist of the method:
(§2)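 Total absorption followed intraduodenal dosing with LC-MS/MS of plasma over 8 h. It was calculated as the combined dose-normalized AUC of circulating parent prodrug, ertapenem and two monoesters, divided by dose-normalized AUC of ertapenem given iv. Vehicle was 30% Captisol or 0.5% methylcellulose.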

Data set [6] is described as follows: Stability in pH 2.0 simulated gastric fluid assessed as compound degradation to beta-lactam ring open products at 1 uM after 60 mins by LC-MS/MS method. It is filed as ADME. Conditions: read-out: Drug degradation. In short, it runs like this: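 Incubation was in simulated gastric fluid (SGF, pH 2.0) for 60 min, with loss to the β-lactam ring-opened product measured by LC-MS/MS.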

Data set [7] has as its system Rattus norvegicus. Kind of data set: Oral bioavailability in fasted Sprague-Dawley rat assessed as ertapenem level at 10 mg/kg dosed through intraduodenal route by LC-MS/MS method. Format: ADME, organism-based. Conditions: in vivo. In short, it runs like this:
(§3)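 After intraduodenal dosing, plasma over 8 h was analysed by LC-MS/MS. Bioavailability was calculated as dose-normalized AUC of ertapenem formed from the prodrug divided by dose-normalized AUC of ertapenem dosed iv. Vehicle was 30% Captisol or 0.5% methylcellulose.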

A short description of data set [8]: Stability in pH 7.4 phosphate buffer assessed as compound remaining at 50 uM after 3 hrs by LC-MS/MS method. It is filed as physicochemical. Conditions: read-out: Stability.
Data set [9] can be described thus: Stability in rat plasma assessed as compound remaining at 50 uM at 37 degC after 60 mins by LC-MS/MS method. Conditions: read-out: Stability. Format: ADME, cell-free. The gist of the method:
(§4)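 Prodrugs were incubated in rat or human plasma for 60 min. Disappearance of prodrug and concomitant appearance of ertapenem were followed by LC-MS/MS, and in selected cases monoesters from partial hydrolysis were also monitored. Ertapenem itself was incubated the same way as a control.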

Data set [10] is described as follows: Stability in human plasma assessed as compound remaining at 50 uM at 37 degC after 60 mins by LC-MS/MS method. It is filed as ADME, cell-free. The note with it: read-out: Stability. In short, it runs like this: as §4
Data set [11] can be described thus: AUC (0 to 8 hrs) in fasted Sprague-Dawley rat at 1 mg/kg, iv by LC-MS/MS method. It is filed as ADME, organism-based. Also on record: time < 8 hr, dose 1 mg/kg, route intravenous. The note with it: plasma.
For data set [12], the system named is Canis familiaris. In words: AUC (0 to 8 hrs) in fasted Beagle dog assessed as 8-OH, C-3 ester level at 6.18 mg/kg dosed through intraduodenal route by LC-MS/MS method. Format: ADME, organism-based, Canis lupus familiaris, Plasma. Also on record: time < 8 hr, dose 6.18 mg/kg, route intraduodenal. Conditions: in vivo, other. The gist of the method: as §1
In data set [13] the test system is Canis familiaris. Kind of data set: Oral bioavailability in fasted Beagle dog assessed as ertapenem level at 6.18 mg/kg dosed through intraduodenal route by LC-MS/MS method. It is filed as ADME, organism-based, Canis lupus familiaris. Conditions: in vivo. The gist of the method: as §3
The nature of data set [14]: Oral drug absorption in fasted Beagle dog at 6.18 mg/kg dosed through intraduodenal route by LC-MS/MS method. It is filed as ADME, organism-based, Canis lupus familiaris. Also on record: dose 6.18 mg/kg, route intraduodenal. Conditions: in vivo. The gist of the method:
as §2

The test system of data set [15] is Canis familiaris. In words: AUC (0 to 8 hrs) in fasted Beagle dog assessed as ertapenem level at 6.18 mg/kg dosed through intraduodenal route by LC-MS/MS method. Format: ADME, organism-based, Canis lupus familiaris, Plasma. Also on record: time < 8 hr, dose 6.18 mg/kg, route intraduodenal. The note with it: in vivo, other. In short, it runs like this: as §1
In data set [16] the test system is Canis familiaris. Kind of data set: AUC (0 to 8 hrs) in fasted Beagle dog assessed as 8-OH, benzoate ester level at 6.18 mg/kg dosed through intraduodenal route by LC-MS/MS method. It is filed as ADME, organism-based, Canis lupus familiaris, Plasma. Also on record: time < 8 hr, dose 6.18 mg/kg, route intraduodenal. The note with it: in vivo, other. In short, it runs like this:
as §1

Data set [17] deals with Canis familiaris. In words: Oral bioavailability in fasted Beagle dog assessed as assessed as ertapenem and monoetser metabolites level at 6.18 mg/kg dosed through intraduodenal route by LC-MS/MS method. It is filed as ADME, organism-based, Canis lupus familiaris. The note with it: in vivo. In short, it runs like this: as §2
The nature of data set [18]: AUC (0 to 8 hrs) in fasted Beagle dog at 6.18 mg/kg dosed through intraduodenal route by LC-MS/MS method. It is filed as ADME, organism-based, Canis lupus familiaris. Also on record: time < 8 hr, dose 6.18 mg/kg, route intraduodenal. The note with it: plasma. The gist of the method: as §1
Data set [19] is described as follows: AUC (0 to 8 hrs) in fasted Sprague-Dawley rat at 10 mg/kg dosed through intraduodenal route by LC-MS/MS method. Format: ADME, organism-based, Plasma. Also on record: time < 8 hr, dose 10 mg/kg, route intraduodenal. The note with it: Sprague-Dawley, plasma. The gist of the method:
as §1

Here are results for two molecules from ChEMBL document CHEMBL3351346, “Design, synthesis, structure-function relationship, bioconversion, and pharmacokinetic evaluation of ertapenem prodrugs” (J Med Chem, 2014).

As a reminder, the AUC is the area under the concentration-time curve, a measure of exposure. For orientation: AUC(0-t) means exposure summed from dosing to a finite time, without extrapolation to infinity. Consider `C[C@@H](O)[C@H]1C(=O)N2C(C(=O)[O-])=C(S[C@@H]3CN[C@H](C(=O)Nc4cccc(C(=O)O)c4)C3)[C@H](C)[C@H]12.O.[Na+]`, for which the remaining at 3 h, 50 µM in [1] and in [8] was more than 95% each time. Further, the AUC in the data set with Canis familiaris [2] stood at 8.9 µM·h; with Rattus norvegicus [3] it was 0.5 µM·h; in the data set on Canis familiaris [4], 1.4 µM·h. Further, the F with Rattus norvegicus [5] and in the data set on Rattus norvegicus [7] was 0.7% each time. In [6], the degraded at 1 h, 1 µM was more than 25%. In addition, the remaining at 1 h, 50 µM in data set [9] and in [10] was 100% throughout. The same molecule returned an AUC(0-t) at 8 h in data set [11] of 7.8 µM·h.

`CC(C)OC(=O)C1=C(S[C@@H]2CN[C@H](C(=O)Nc3cccc(C(=O)OC(C)C)c3)C2)[C@H](C)[C@@H]2[C@@H]([C@@H](C)O)C(=O)N12`: the remaining at 3 h, 50 µM in data set [1] and in data set [8] was more than 95% each time. The AUC in the data set on Canis familiaris [12] was 0.2 µM·h; with Rattus norvegicus [3], less than 0.1 µM·h; with Canis familiaris [15] it was 0.2 µM·h; with Canis familiaris [16], 0.3 µM·h. Moreover, the F is reported as 0.5% in the data set on Canis familiaris [13], 0.1% in the data set on Rattus norvegicus [5], less than 0.1% with Rattus norvegicus [7] and 5.1% in the data set with Canis familiaris [17]. In data set [14], the Fa came out at 5.1%. Besides, the degraded at 1 h, 1 µM in data set [6] is more than 25%. Also, the exposure AUC(0-t) at 8 h in data set [18] was 1.6 µM·h; in data set [19], 0.09 µM·h. Moreover, the figures for the remaining at 1 h, 50 µM in data set [9] and in data set [10] were 0% and 16%, respectively.
